From ChEMBL document CHEMBL1157417, “Synthetic and pharmacological studies on new simplified analogues of the potent actin-targeting Jaspamide” (Bioorg Med Chem, 2008)
Activity calls are given as the source filed them. The rule behind the calls is not given here.

Experiments:
Type in all cases: functional, cell-based
A498 [1] = assay: Effect on morphology in human A498 cells assessed as cell aberration at 100 umol after 16 hrs by microfilament immunofluorescence assay
How it was run: (§1)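 A-498 cells grown to near-confluency on glass coverslips, then exposed 16 h. Cytochalasin B served as the microfilament-depolymerising positive control. Microfilaments stained with monoclonal anti-actin and microtubules with monoclonal anti-β-tubulin, both visualised with fluorescein-conjugated anti-mouse IgG. Scored for binucleation and other cellular aberration.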

A498 [2] = assay: Cytotoxicity against human A498 cells after 48 hrs by SRB binding assay; settings: A498, 48 h
How it was run: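 A498 kidney adenocarcinoma cells kept in R-MEM with 10% FBS and 50 µg/mL gentamycin, 37 °C, 5% CO2. Seeded at about 15% confluency and left 24 h to attach. Treated in triplicate with varying concentrations for 48 h. Survival read by sulforhodamine B binding as a percentage of control cultures.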

A498 [3] = assay: Effect on morphology in human A498 cells assessed as appearance of binucleated cells after 16 hrs by microfilament immunofluorescence assay; how it was run: as §1

Structure (SMILES)	Activity (A498 [1])	IC50 (A498 [2])	Activity (A498 [3])
C[C@@H]1NC(=O)CCCCCCCNC(=O)C[C@H](c2ccccc2)NC(=O)[C@@H](Cc2c[nH]c3ccccc23)NC1=O	inactive		
C[C@@H]1NC(=O)CCNC(=O)CCCNC(=O)C[C@H](c2ccccc2)NC(=O)[C@@H](Cc2c[nH]c3ccccc23)NC1=O	inactive		
C[C@@H]1NC(=O)CC/C=C/CCCOC(=O)CCNC(=O)[C@@H](Cc2c[nH]c3ccccc23)NC1=O	inactive		
C[C@@H]1NC(=O)CCNC(=O)CCCNC(=O)CCNC(=O)[C@@H](Cc2c[nH]c3ccccc23)NC1=O	inactive		
C[C@@H]1NC(=O)CC/C=C/CCCOC(=O)C[C@H](c2ccccc2)NC(=O)[C@@H](Cc2c[nH]c3ccccc23)NC1=O	inactive	25 µM	
CC1/C=C/CCCOC(=O)C[C@H](c2ccccc2)NC(=O)[C@@H](Cc2c[nH]c3ccccc23)NC(=O)[C@H](C)NC(=O)C1 (stereo not given in full)	inactive	25 µM	
COc1ccc([C@H]2CC(=O)NCCCC(=O)NCCC(=O)N[C@@H](C)C(=O)N[C@H](Cc3c[nH]c4ccccc34)C(=O)N2)cc1	inactive		
C=C1[C@@H](C)[C@H]2[C@H](Cc3ccccc3)NC(=O)[C@]23OC(=O)/C=C/[C@H](O)CCC[C@@H](C)C/C=C/[C@H]3[C@@H]1O			Active
